Series [1] has as its system PfPFT (P. falciparum protein farnesyltransferase). The series can be described thus: PfPFT [3H] scintillation proximity assay. The series is classed as biochemical. Conditions: rat PFT IC50 / PfPFT IC50.
The target in series [2] is rat PFT (Rattus norvegicus, UniProt Q02293+Q04631). The series can be described thus: rat PFT [3H] scintillation proximity assay. The class given is biochemical. A general note: Scintillation proximity formats need no separation of bound from free tracer.
Series [3] deals with P. falciparum 3D7 (chloroquine-sensitive). The class given is cell-based. The following applies: Plasmodium falciparum, 3D7, Erythrocyte, 48 h, read-out: ED50 (nM) 3D7. In short, it runs like this:
(§1)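 Parasites cultured in type A+ human erythrocytes (2% hematocrit) in RPMI-1640 with 20% heat-inactivated type A+ human plasma, under 5% CO2/5% O2/90% N2. Test compound in DMSO added to culture at 0.5% parasitemia and 0.5% hematocrit. Incubated 37 °C for 48 h, then [8-3H]hypoxanthine (0.3 µCi) added for a further 24 h. Cells harvested to filter mats and counted by β-scintillation. Uninfected-erythrocyte background subtracted; DMSO-only wells taken as 100% growth. ED50 from linear regression of incorporation vs concentration.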

Series [4] deals with P. falciparum K1 (chloroquine-resistant, pyrimethamine-resistant). The series is classed as cell-based. Conditions: Plasmodium falciparum, K1, Erythrocyte, 48 h, read-out: ED50 (nM) K1. The essentials: as §1
In series [5] the test system is P. falciparum 3D7 (chloroquine-sensitive). The following applies: strain 3D7, infected erythrocytes; previously published data ref 26, 27; cited from earlier work.
In series [6] the test system is P. falciparum K1 (chloroquine-resistant, pyrimethamine-resistant). The following applies: strain K1, infected erythrocytes; previously published data ref 26, 27; cited from earlier work.
The target of series [7] is T1, PfPFT (P. falciparum protein farnesyltransferase) (Plasmodium falciparum, UniProt Q5EI73+Q5EI74). The following applies: 50 nM inhibitor concentration; previously published data ref 26, 27; cited from earlier work.
The conditions of series [8]: incubation with liver microsomes; cited from earlier work. (Liver microsomes are vesicles of endoplasmic reticulum, rich in cytochrome P450 enzymes.)
Series [9] concerns the target T1, PfPFT (P. falciparum protein farnesyltransferase). In words: PfPFT [3H] scintillation proximity assay. The class given is biochemical.

The structures appear in SMILES notation. Read-outs that look alike come from different tables or passages of the source.

The text below walks through data of PMC3049929 (Journal of medicinal chemistry, 2008).

Regarding `Cn1cnc(S(=O)(=O)N(CC2CCN(C(=O)OC(C)(C)C)CC2)[C@@H]2CCC[C@@H]2N(Cc2cncn2C)c2ccc(C#N)cc2)c1` (racemic) [6d, (±)-[N-(N-tert-Butoxycarbonylpiperidin-4-ylmethyl)-N-{cis-2-[(4-cyanophenyl)(3-methyl-3H-imidazol-4-ylmethyl)amino]cyclopentyl}]-1-methyl-1H-imidazole-4-sulfonamide], in series [1], the “Selectivity (ratio of rat to P. falciparum PFT IC50 values)” value is recorded as above 2.9 fold. The values for the IC50 in series [2] and in series [3] were above 1000 nM and 3000 nM, respectively.
For `Cn1cnc(S(=O)(=O)N(CC2CCN(C(=O)OC(C)(C)C)CC2)[C@H]2CCC[C@@H]2N(Cc2cncn2C)c2ccc(C#N)cc2)c1` (racemic) [7d, (±)-[N-(N-tert-Butoxycarbonylpiperidin-4-ylmethyl)-N-{trans-2-[(4-cyanophenyl)(3-methyl-3H-imidazol-4-ylmethyl)amino]cyclopentyl}]-1-methyl-1H-imidazole-4-sulfonamide], the “Selectivity (ratio of rat to P. falciparum PFT IC50 values)” value in series [1] is reported as above 100 fold. Further, the IC50 was above 1000 nM in series [2] and 600 nM in series [4].
In the case of `Cn1cnc(S(=O)(=O)N(CCN(Cc2cncn2C)c2ccc(C#N)cc2)Cc2ccccc2)c1` [1a], in [5], the “ED50 (nM) 3D7” value is 349 nM. For the same molecule, the “ED50 (nM) K1” value in [6] is 375 nM.
With `Cc1ccccc1CN(CCN(Cc1cncn1C)c1ccc(C#N)cc1)S(=O)(=O)c1cn(C)cn1` [1b], the “ED50 (nM) 3D7” value in [5] is on record as 93 nM. For the same molecule, the “ED50 (nM) K1” value in [6] is listed as 150 nM.
With `Cn1cnc(S(=O)(=O)N(CCN(Cc2cncn2C)c2ccc(C#N)cc2)Cc2ccsc2)c1` [1c], the “Inhibition of PfFTase (%) 50 nM” value in series [7] is given as 100%. Further, the “ED50 (nM) 3D7” value in [5] is 150 nM. The “ED50 (nM) K1” value in series [6] is listed as 240 nM.
With `Cn1cnc(S(=O)(=O)N(CCN(Cc2cncn2C)c2ccc(C#N)cc2)CC2CCN(C(=O)OC(C)(C)C)CC2)c1` [1d], in series [5], the “ED50 (nM) 3D7” value was 88 nM. Also, the “ED50 (nM) K1” value in series [6] is given as 54 nM. Also, the metabolic stability result in series [8] was “limited”.
Take `Cn1cnc(S(=O)(=O)N(CCN(Cc2cncn2C)c2ccc(C#N)cc2)CC2CCN(c3ncccn3)CC2)c1` [1e]: the “ED50 (nM) 3D7” value in series [5] is listed as 130 nM. Further, the “ED50 (nM) K1” value in series [6] was 85 nM.
In general, inhibition refers to the share of the control response that was lost under treatment. Regarding `Cn1cnc(S(=O)(=O)N(CC2CCN(C(=O)OC(C)(C)C)CC2)[C@H]2CC[C@H](N(Cc3cncn3C)c3ccc(C#N)cc3)CC2)c1` [11d, (±)-[N-(N-tert-Butoxycarbonylpiperidin-4-ylmethyl)-N-{trans-4-[(4-cyanophenyl)(3-methyl-3H-imidazol-4-ylmethyl)amino]cyclohexyl}]-1-methyl-1H-imidazole-4-sulfonamide], in series [9] (50 nM inhibitor concentration), the “Inhibition of PfFTase (%) 50 nM” value is given as “no inhibitory activity”. Besides, the inhibition at 0.05 µM in [9] (read-out: Inhibition of PfFTase (%) 50 nM) turned out to be 0%. In addition, the IC50 in series [4] was found to be 1200 nM.
